PMC9058365 (RSC Advances, 2020)

How the values were obtained:
[1] = system: New Zealand albino rabbits; assay: In vivo tolerance study; conditions: rabbit eye, scale 0-3, n = 3
Procedure, shortened: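 Male New Zealand albino rabbits (1.5–2.0 kg) free of ocular inflammation, housed at 25 ± 2 °C, 75% RH, 12:12 h light cycle. Nine animals were split into three groups of three. […] Macroscopic signs were graded at 0.5, 4.0 and 16.0 h, and scores were summed into an overall irritation index.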

[2] = Pharmacokinetic study; assay type: in vivo; conditions: rabbit plasma, n = 3; for T max: 5 IU kg^−1, HPLC; for AUC0–12: 5 IU kg^−1, trapezoidal method, mean ± SD
[3] = rabbits, administered topically via ocular route; ref 25 (Yamamoto et al., 1989); cited from earlier work
[4] = system: diabetic rabbits (streptozotocin); assay: In vivo anti-diabetic study; parameters: species or system rabbit; conditions: at 4 h, subcutaneous injection, n = 3
Procedure, shortened: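 Male New Zealand albino rabbits (1.5–2.0 kg) made diabetic by intravenous streptozotocin (65 mg kg−1, in citrate buffer pH 5.0) given in the evening for three days. Baseline blood glucose was taken on day 1 after overnight fasting. Blood glucose was followed over time and expressed as % of initial level, n = 3 per group.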

[5] = 0.5 h after single instillation of 50 μl
[6] = 4.0 h after single instillation of 50 μl
[7] = 16.0 h after single instillation of 50 μl

Insulin [Plain insulin solution]
Conjunctiva grade [1, 5]: 0 | Cornea grade [1, 5]: 0 | Discharge grade [1, 5]: 0 | Lids grade [1, 5]: 0 | Conjunctiva grade [1, 6]: 0 | Cornea grade [1, 6]: 0 | Discharge grade [1, 6]: 1 | Discomfort grade [1, 6]: 0 | Lids grade [1, 6]: 0 | Conjunctiva grade [1, 7]: 0 | Cornea grade [1, 7]: 0 | Discharge grade [1, 7]: 0 | Discomfort grade [1, 7]: 0 | Lids grade [1, 7]: 0 | T max ([2]; ocular instillation): 19.8 min | AUC0–12 ([2]; ocular instillation): 1870 ± 1700 ng·h/mL

insulin
bioavailability [3]: less than 1%

Subcutaneous insulin injection: subcutaneous injection of human insulin solution
drop in blood glucose level [4]: 71.08 ± 3.24 | T max ([2]; subcutaneous injection): 30 min | AUC0–12 ([2]; subcutaneous injection): 197380 ± 2760 ng·h/mL
